Laboratory results from ChEMBL document CHEMBL4689842, “EUbOPEN Chemogenomics Library wave 1” (2021).
“And” between values parts separate entries of the source, which are not always exact repeats. Equal values may be shown once.

Tested on: HEK-293T
Experiment: Multiplex assay against HEK293T;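 for Population Tubulin-Different-Phenotype (%): share of the cells with healthy nuclei that show this phenotype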
Type: toxicity, cell-based
Details: human
How it was run: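 At seeding, live cells were stained with Hoechst33342, BioTracker Green Microtubule Cytoskeleton Dye, MitoTracker Red and Annexin V Alexa Fluor 680. After compound addition they were imaged on a CQ1 microscope at 37°C and 5% CO2, and CellPathfinder machine-learning gating sorted them into Hoechst high-intensity objects or normal cells, with normal cells further split into healthy, pyknosed or fragmented nuclei and pyknosed cells into mitotic or apoptotic. Tubulin, mitochondrial-mass and membrane-permeability phenotypes are given as per cents of cells with healthy nuclei.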

[1] = 12 h, 1 µM, compound concentration 1 uM, replicate 1
[2] = 12 h, 1 µM, compound concentration 1 uM, replicate 2
[3] = 12 h, 10 µM, compound concentration 10 uM, replicate 1
[4] = 12 h, 10 µM, compound concentration 10 uM, replicate 2
[5] = 24 h, 1 µM, compound concentration 1 uM, replicate 1
[6] = 24 h, 1 µM, compound concentration 1 uM, replicate 2
[7] = 24 h, 10 µM, compound concentration 10 uM, replicate 1
[8] = 24 h, 10 µM, compound concentration 10 uM, replicate 2
[9] = 48 h, 1 µM, compound concentration 1 uM, replicate 1
[10] = 48 h, 1 µM, compound concentration 1 uM, replicate 2
[11] = 48 h, 10 µM, compound concentration 10 uM, replicate 1
[12] = 48 h, 10 µM, compound concentration 10 uM, replicate 2

Cc1c[nH]c2nccc(Oc3c(F)cc(Nc4cc(Cl)nc(N)n4)cc3F)c12 [BAY-549]
Population Apoptotic (%) [1]: 37% | Population Fragmented Nuclei (%) [1]: 15% | Population Healthy Nuclei (%) [1]: 32% | Population Hoechst High Intensity Objects (%) [1]: 12% | Population Membrane Permeable-Phenotype (%) [1]: 0% | Population Mitochondria Different-Phenotype (%) [1]: 71% | Population Mitotic Cells (%) [1]: 62% | Population Normal (%) [1]: 87% | Population Pyknosed Nuclei (%) [1]: 52% | Population Tubulin-Different-Phenotype (%) [1]: 31% | Total Cell Count [1]: 310 | Population Apoptotic (%) [2]: 13% | Population Fragmented Nuclei (%) [2]: 7% | Population Healthy Nuclei (%) [2]: 54% | Population Hoechst High Intensity Objects (%) [2]: 4% | Population Membrane Permeable-Phenotype (%) [2]: 8% | Population Mitochondria Different-Phenotype (%) [2]: 8% | Population Mitotic Cells (%) [2]: 86% | Population Normal (%) [2]: 95% | Population Pyknosed Nuclei (%) [2]: 37% | Population Tubulin-Different-Phenotype (%) [2]: 14% | Total Cell Count [2]: 236 | Population Apoptotic (%) [3]: 45% | Population Fragmented Nuclei (%) [3]: 9% | Population Healthy Nuclei (%) [3]: 45% | Population Hoechst High Intensity Objects (%) [3]: 8% | Population Mitochondria Different-Phenotype (%) [3]: 65% | Population Mitotic Cells (%) [3]: 54% | Population Normal (%) [3]: 91% | Population Pyknosed Nuclei (%) [3]: 44% | Population Tubulin-Different-Phenotype (%) [3]: 5% | Total Cell Count [3]: 370 | Population Apoptotic (%) [4]: 16% | Population Fragmented Nuclei (%) [4]: 5% | Population Healthy Nuclei (%) [4]: 42% | Population Hoechst High Intensity Objects (%) [4]: 3% | Population Membrane Permeable-Phenotype (%) [4]: 0% | Population Mitochondria Different-Phenotype (%) [4]: 11% | Population Mitotic Cells (%) [4]: 83% | Population Normal (%) [4]: 96% | Population Pyknosed Nuclei (%) [4]: 52% | Population Tubulin-Different-Phenotype (%) [4]: 1% | Total Cell Count [4]: 247 | Population Apoptotic (%) [5]: 45% | Population Fragmented Nuclei (%) [5]: 14% | Population Healthy Nuclei (%) [5]: 32% | Population Hoechst High Intensity Objects (%) [5]: 10% | Population Membrane Permeable-Phenotype (%) [5]: 2% | Population Mitochondria Different-Phenotype (%) [5]: 47% | Population Mitotic Cells (%) [5]: 54% | Population Normal (%) [5]: 89% | Population Pyknosed Nuclei (%) [5]: 52% | Population Tubulin-Different-Phenotype (%) [5]: 25% | Total Cell Count [5]: 284 | Population Apoptotic (%) [6]: 18% | Population Fragmented Nuclei (%) [6]: 13% | Population Healthy Nuclei (%) [6]: 66% | Population Hoechst High Intensity Objects (%) [6]: 3% | Population Membrane Permeable-Phenotype (%) [6]: 8% | Population Mitochondria Different-Phenotype (%) [6]: 10% | Population Mitotic Cells (%) [6]: 81% | Population Normal (%) [6]: 96% | Population Pyknosed Nuclei (%) [6]: 19% | Population Tubulin-Different-Phenotype (%) [6]: 7% | Total Cell Count [6]: 255 | Population Apoptotic (%) [7]: 48% | Population Fragmented Nuclei (%) [7]: 11% | Population Healthy Nuclei (%) [7]: 41% | Population Hoechst High Intensity Objects (%) [7]: 9% | Population Mitochondria Different-Phenotype (%) [7]: 51% | Population Mitotic Cells (%) [7]: 51% | Population Normal (%) [7]: 90% | Population Pyknosed Nuclei (%) [7]: 46% | Population Tubulin-Different-Phenotype (%) [7]: 4% | Total Cell Count [7]: 375 | Population Apoptotic (%) [8]: 31% | Population Fragmented Nuclei (%) [8]: 6% | Population Healthy Nuclei (%) [8]: 49% | Population Hoechst High Intensity Objects (%) [8]: 2% | Population Membrane Permeable-Phenotype (%) [8]: 0% | Population Mitochondria Different-Phenotype (%) [8]: 21% | Population Mitotic Cells (%) [8]: 68% | Population Normal (%) [8]: 97% | Population Pyknosed Nuclei (%) [8]: 44% | Population Tubulin-Different-Phenotype (%) [8]: 5% | Total Cell Count [8]: 233 | Population Apoptotic (%) [9]: 48% | Population Fragmented Nuclei (%) [9]: 29% | Population Healthy Nuclei (%) [9]: 34% | Population Hoechst High Intensity Objects (%) [9]: 9% | Population Membrane Permeable-Phenotype (%) [9]: 1% | Population Mitochondria Different-Phenotype (%) [9]: 24% | Population Mitotic Cells (%) [9]: 51% | Population Normal (%) [9]: 90% | Population Pyknosed Nuclei (%) [9]: 36% | Population Tubulin-Different-Phenotype (%) [9]: 24% | Total Cell Count [9]: 307 | Population Apoptotic (%) [10]: 28% | Population Fragmented Nuclei (%) [10]: 25% | Population Healthy Nuclei (%) [10]: 64% | Population Hoechst High Intensity Objects (%) [10]: 2% | Population Membrane Permeable-Phenotype (%) [10]: 8% | Population Mitochondria Different-Phenotype (%) [10]: 4% | Population Mitotic Cells (%) [10]: 71% | Population Normal (%) [10]: 97% | Population Pyknosed Nuclei (%) [10]: 10% | Population Tubulin-Different-Phenotype (%) [10]: 10% | Total Cell Count [10]: 336 | Population Apoptotic (%) [11]: 60% | Population Fragmented Nuclei (%) [11]: 16% | Population Healthy Nuclei (%) [11]: 34% | Population Hoechst High Intensity Objects (%) [11]: 9% | Population Mitochondria Different-Phenotype (%) [11]: 45% | Population Mitotic Cells (%) [11]: 39% | Population Normal (%) [11]: 90% | Population Pyknosed Nuclei (%) [11]: 48% | Population Tubulin-Different-Phenotype (%) [11]: 6% | Total Cell Count [11]: 330 | Population Apoptotic (%) [12]: 56% | Population Fragmented Nuclei (%) [12]: 4% | Population Healthy Nuclei (%) [12]: 47% | Population Hoechst High Intensity Objects (%) [12]: 3% | Population Membrane Permeable-Phenotype (%) [12]: 1% | Population Mitochondria Different-Phenotype (%) [12]: 10% | Population Mitotic Cells (%) [12]: 43% | Population Normal (%) [12]: 96% | Population Pyknosed Nuclei (%) [12]: 47% | Population Tubulin-Different-Phenotype (%) [12]: 8% | Total Cell Count [12]: 219

Cc1cc(C)c(-n2ccn3nc(-c4cccnc4)cc23)cc1NC(=O)c1cc(C#N)cc(S(F)(F)(F)(F)F)c1 [BAY-826]
Population Apoptotic (%) [1]: 30% | Population Fragmented Nuclei (%) [1]: 14% and 17% | Population Healthy Nuclei (%) [1]: 56% and 57% | Population Hoechst High Intensity Objects (%) [1]: 14% and 13% | Population Membrane Permeable-Phenotype (%) [1]: 36% and 23% | Population Mitochondria Different-Phenotype (%) [1]: 25% and 17% | Population Mitotic Cells (%) [1]: 69% | Population Normal (%) [1]: 85% and 86% | Population Pyknosed Nuclei (%) [1]: 28% and 24% | Population Tubulin-Different-Phenotype (%) [1]: 93% and 58% | Total Cell Count [1]: 624 and 510 | Population Fragmented Nuclei (%) [2]: 4% and 6% | Population Healthy Nuclei (%) [2]: 75% and 83% | Population Hoechst High Intensity Objects (%) [2]: 3% | Population Membrane Permeable-Phenotype (%) [2]: 34% and 17% | Population Mitochondria Different-Phenotype (%) [2]: 32% and 19% | Population Mitotic Cells (%) [2]: 79% and 93% | Population Normal (%) [2]: 96% | Population Pyknosed Nuclei (%) [2]: 20% and 9% | Population Tubulin-Different-Phenotype (%) [2]: 98% and 82% | Total Cell Count [2]: 1184 and 1372 | Population Apoptotic (%) [5]: 35% and 25% | Population Fragmented Nuclei (%) [5]: 12% and 11% | Population Healthy Nuclei (%) [5]: 66% and 76% | Population Hoechst High Intensity Objects (%) [5]: 12% and 7% | Population Membrane Permeable-Phenotype (%) [5]: 33% and 20% | Population Mitochondria Different-Phenotype (%) [5]: 28% and 16% | Population Mitotic Cells (%) [5]: 64% and 75% | Population Normal (%) [5]: 87% and 92% | Population Pyknosed Nuclei (%) [5]: 20% and 12% | Population Tubulin-Different-Phenotype (%) [5]: 95% and 76% | Total Cell Count [5]: 622 and 545 | Population Apoptotic (%) [6]: 9% and 14% | Population Healthy Nuclei (%) [6]: 78% and 68% | Population Hoechst High Intensity Objects (%) [6]: 4% | Population Membrane Permeable-Phenotype (%) [6]: 22% and 17% | Population Mitotic Cells (%) [6]: 90% and 85% | Population Normal (%) [6]: 95% | Population Tubulin-Different-Phenotype (%) [6]: 87% | Total Cell Count [6]: 2013 and 1166
